Calls of active or inactive are those of the source. No cut-off for these calls is given here.
What was measured:
[1] = biological target: Focal adhesion kinase 1 (Homo sapiens) (UniProt Q05397); test: Inhibition of FAK fl (unknown origin) assessed as residual activity at 1 uM relative to control
[2] = biological target: Epidermal growth factor receptor (Homo sapiens) (UniProt P00533); test: Inhibition of EGF-R (unknown origin) assessed as residual activity at 1 uM relative to control
BT-549 = test: Antiproliferative activity against human BT549 cells after 3 days by sulforhodamine B assay; type: functional; conditions: BT-549, 72 h
Summary of the method: (§1)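 Tested in the NCI 60 cell line panel. GI50 is the concentration giving 50% inhibition of cell growth, and values are the mean of two series of tests.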

TK-10 = test: Antiproliferative activity against human TK10 cells after 3 days by sulforhodamine B assay; type: functional; conditions: TK-10, 72 h
ACHN = test: Antiproliferative activity against human ACHN cells after 3 days by sulforhodamine B assay; type: functional; conditions: 72 h; summary of the method: as §1
[3] = Antiproliferative activity against human OVCAR4 cells after 3 days by sulforhodamine B assay; type: functional; conditions: OVCAR-4, 72 h; summary of the method: as §1
SK-MEL-5 = test: Antiproliferative activity against human SK-MEL-5 cells after 3 days by sulforhodamine B assay; type: functional; conditions: SK-MEL-5, 72 h; summary of the method: as §1
SF-268 = test: Antiproliferative activity against human SF268 cells after 3 days by sulforhodamine B assay; type: functional; conditions: SF-268, 72 h; summary of the method: as §1
KM12 = test: Antiproliferative activity against human KM12 cells after 3 days by sulforhodamine B assay; type: functional; conditions: KM12, 72 h; summary of the method: as §1
[4] = biological target: Testis-specific serine/threonine-protein kinase 1 (Homo sapiens) (UniProt Q9BXA7); test: Inhibition of human TSSK1 assessed as residual activity at 1 uM relative to control
[5] = biological target: Angiopoietin-1 receptor (Homo sapiens) (UniProt Q02763); test: Inhibition of human Tie2 assessed as residual activity at 1 uM relative to control
[6] = biological target: cAMP-dependent protein kinase catalytic subunit PRKX (Homo sapiens) (UniProt P51817); test: Inhibition of human PrKX assessed as residual activity at 1 uM relative to control
[7] = biological target: MAP kinase-activated protein kinase 5 (Homo sapiens) (UniProt Q8IW41); test: Inhibition of human PRAK assessed as residual activity at 1 uM relative to control
[8] = biological target: cGMP-dependent protein kinase 1 (Homo sapiens) (UniProt Q13976); test: Inhibition of human PKG1alpha assessed as residual activity at 1 uM relative to control
MCF7 [9] = test: Induction of apoptosis in human MCF7 cells assessed as PARP cleavage at 1 uM after 24 hrs by Western blot analysis; type: functional, cell-based
Summary of the method: (§2)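 Cells were lysed in urea lysis buffer (6 M urea, NaF, Na3VO4, protease inhibitors). 20–40 µg protein was run on 10% SDS-PAGE and detected by ECL. Primary antibodies (pAkt S473, PARP, β-actin loading control) were used at 1:1000 overnight at 4 °C. DMSO was the vehicle control. For the pAkt blots, cells were treated for 2 h with Ly294002 as positive control.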

MCF7 [10] = test: Cell cycle arrest in human MCF7 cells assessed as accumulation at G2/M phase at 0.5 uM after 24 hrs using propidium iodide staining by FACS analysis (reference value: 22.13%); type: functional
[11] = biological target: T1, Casein kinase II (Homo sapiens) (UniProt P67870+P68400+P19784); test: Inhibition of CK2 in human PANC1 cells assessed as reduction of Akt phosphorylation at S473 at 0.25 to 8 uM after 2 hrs by Western blot analysis; type: cell-based; conditions: PANC-1
Summary of the method: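 Panc1 cells were cultured in DMEM with 10% heat-inactivated FBS and penicillin/streptomycin at 37 °C and 5% CO2. Cells were treated with a range of concentrations for 2 h, with Ly294002 as positive control. Urea-buffer lysates (20–40 µg protein) were separated on 10% SDS–PAGE and probed for pAkt (S473) and β-actin. Detection was by ECL.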

[12] = biological target: T1, Casein kinase II (Homo sapiens); test: Inhibition of CK2 in human HEK293 cells assessed as reduction of Akt phosphorylation at S473 at 0.25 to 8 uM after 2 hrs by Western blot analysis; type: cell-based; summary of the method: as §2
[13] = biological target: Protein kinase C beta type (Homo sapiens) (UniProt P05771); test: Inhibition of human PKCbeta2 assessed as residual activity at 1 uM relative to control
[14] = biological target: Serine/threonine-protein kinase pim-3 (Homo sapiens) (UniProt Q86V86); test: Inhibition of human Pim-3 assessed as residual activity at 1 uM relative to control
[15] = biological target: Phosphorylase b kinase gamma catalytic chain, liver/testis isoform (Homo sapiens) (UniProt P15735); test: Inhibition of human PhKgamma2 assessed as residual activity at 1 uM relative to control
[16] = biological target: Ribosomal protein S6 kinase beta-1 (Homo sapiens) (UniProt P23443); test: Inhibition of human p70S6K assessed as residual activity at 1 uM relative to control
[17] = biological target: Vascular endothelial growth factor receptor 1 (Homo sapiens) (UniProt P17948); test: Inhibition of human Flt1 assessed as residual activity at 1 uM relative to control
[18] = biological target: Fibroblast growth factor receptor 1 (Homo sapiens) (UniProt P11362); test: Inhibition of human FGFR1 assessed as residual activity at 1 uM relative to control
[19] = biological target: Ephrin type-B receptor 2 (Homo sapiens) (UniProt P29323); test: Inhibition of human EphB2 assessed as residual activity at 1 uM relative to control
[20] = biological target: Ephrin type-A receptor 5 (Homo sapiens) (UniProt P54756); test: Inhibition of human EphA5 assessed as residual activity at 1 uM relative to control
[21] = biological target: Ephrin type-A receptor 2 (Homo sapiens) (UniProt P29317); test: Inhibition of human EphA2 assessed as residual activity at 1 uM relative to control
[22] = biological target: Serine/threonine-protein kinase 17A (Homo sapiens) (UniProt Q9UEE5); test: Inhibition of human DRAK1 assessed as residual activity at 1 uM relative to control
[23] = biological target: Serine/threonine-protein kinase DCLK2 (Homo sapiens) (UniProt Q8N568); test: Inhibition of human DCAMKL2 assessed as residual activity at 1 uM relative to control
[24] = biological target: Discoidin domain-containing receptor 2 (Homo sapiens) (UniProt Q16832); test: Inhibition of human DDR2 assessed as residual activity at 1 uM relative to control
[25] = biological target: Cyclin-dependent kinase 5/CDK5 activator 1 (Homo sapiens) (UniProt Q00535+Q15078); test: Inhibition of CDK5/p35NCK (unknown origin) assessed as residual activity at 10 uM relative to control; type: protein-complex assay
[26] = biological target: CDK2/Cyclin A2 (Homo sapiens) (UniProt P24941+P20248); test: Inhibition of CDK2/CycA (unknown origin) assessed as residual activity at 10 uM relative to control; type: protein-complex assay
[27] = biological target: Tyrosine-protein kinase ABL1 (Homo sapiens) (UniProt P00519); test: Inhibition of ABL1 (unknown origin) assessed as residual activity at 10 uM relative to control

Sequence of Serine/threonine-protein kinase 17A (Homo sapiens) (Q9UEE5 whole entry): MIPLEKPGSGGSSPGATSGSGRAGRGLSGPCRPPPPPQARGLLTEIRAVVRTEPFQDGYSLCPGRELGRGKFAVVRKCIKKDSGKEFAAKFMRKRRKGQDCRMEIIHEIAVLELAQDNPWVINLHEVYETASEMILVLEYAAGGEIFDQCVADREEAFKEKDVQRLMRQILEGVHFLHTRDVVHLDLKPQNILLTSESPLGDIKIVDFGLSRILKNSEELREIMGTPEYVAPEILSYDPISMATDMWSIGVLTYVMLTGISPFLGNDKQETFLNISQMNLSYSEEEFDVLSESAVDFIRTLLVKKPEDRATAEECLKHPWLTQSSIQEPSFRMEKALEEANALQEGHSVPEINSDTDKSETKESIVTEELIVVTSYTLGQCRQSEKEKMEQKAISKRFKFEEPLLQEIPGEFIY
Sequence of Protein kinase C beta type (Homo sapiens) (P05771 2-671 limits assumed): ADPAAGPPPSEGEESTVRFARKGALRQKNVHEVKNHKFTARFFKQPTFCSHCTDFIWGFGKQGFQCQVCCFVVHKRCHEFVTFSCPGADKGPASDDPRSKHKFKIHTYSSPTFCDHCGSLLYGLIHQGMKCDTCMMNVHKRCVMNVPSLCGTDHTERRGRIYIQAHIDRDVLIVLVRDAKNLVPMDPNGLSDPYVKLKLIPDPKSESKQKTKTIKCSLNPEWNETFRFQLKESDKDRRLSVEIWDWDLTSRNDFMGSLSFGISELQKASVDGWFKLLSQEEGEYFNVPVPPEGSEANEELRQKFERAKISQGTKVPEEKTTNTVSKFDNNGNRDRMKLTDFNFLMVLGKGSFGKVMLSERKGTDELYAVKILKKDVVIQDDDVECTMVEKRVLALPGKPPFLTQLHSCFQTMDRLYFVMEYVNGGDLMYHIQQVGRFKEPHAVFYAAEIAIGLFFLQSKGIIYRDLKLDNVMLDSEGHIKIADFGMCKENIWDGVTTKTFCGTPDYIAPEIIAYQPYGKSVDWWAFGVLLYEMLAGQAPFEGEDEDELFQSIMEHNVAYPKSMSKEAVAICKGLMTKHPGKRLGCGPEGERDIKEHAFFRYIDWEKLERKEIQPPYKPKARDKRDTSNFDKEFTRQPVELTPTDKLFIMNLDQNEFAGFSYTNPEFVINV
Sequence of cAMP-dependent protein kinase catalytic subunit PRKX (Homo sapiens) (P51817 whole entry): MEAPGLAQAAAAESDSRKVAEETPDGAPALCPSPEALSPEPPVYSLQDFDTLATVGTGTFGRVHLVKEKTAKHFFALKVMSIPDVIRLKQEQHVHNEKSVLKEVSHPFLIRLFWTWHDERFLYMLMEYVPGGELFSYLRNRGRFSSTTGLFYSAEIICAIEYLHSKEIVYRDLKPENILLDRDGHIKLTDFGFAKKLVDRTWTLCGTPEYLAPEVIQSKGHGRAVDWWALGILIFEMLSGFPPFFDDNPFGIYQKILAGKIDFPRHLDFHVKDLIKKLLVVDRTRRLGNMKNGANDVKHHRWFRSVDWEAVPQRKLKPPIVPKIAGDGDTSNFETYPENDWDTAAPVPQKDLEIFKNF
Sequence of Ribosomal protein S6 kinase beta-1 (Homo sapiens) (P23443 whole entry, looked up): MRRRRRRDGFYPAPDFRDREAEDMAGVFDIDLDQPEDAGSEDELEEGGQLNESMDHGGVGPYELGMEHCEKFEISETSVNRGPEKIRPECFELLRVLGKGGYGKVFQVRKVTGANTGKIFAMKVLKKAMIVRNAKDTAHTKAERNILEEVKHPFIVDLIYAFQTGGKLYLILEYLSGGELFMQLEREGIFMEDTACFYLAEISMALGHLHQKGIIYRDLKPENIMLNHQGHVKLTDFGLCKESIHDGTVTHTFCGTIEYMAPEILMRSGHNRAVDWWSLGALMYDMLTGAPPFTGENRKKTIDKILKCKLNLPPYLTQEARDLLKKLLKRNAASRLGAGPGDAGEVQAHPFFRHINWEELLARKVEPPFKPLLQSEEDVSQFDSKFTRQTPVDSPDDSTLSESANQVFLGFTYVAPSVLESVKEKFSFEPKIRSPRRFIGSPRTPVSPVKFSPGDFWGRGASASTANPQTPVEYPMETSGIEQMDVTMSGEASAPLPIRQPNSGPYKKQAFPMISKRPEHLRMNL
Sequence of Fibroblast growth factor receptor 1 (Homo sapiens) (P11362 22-822 limits assumed): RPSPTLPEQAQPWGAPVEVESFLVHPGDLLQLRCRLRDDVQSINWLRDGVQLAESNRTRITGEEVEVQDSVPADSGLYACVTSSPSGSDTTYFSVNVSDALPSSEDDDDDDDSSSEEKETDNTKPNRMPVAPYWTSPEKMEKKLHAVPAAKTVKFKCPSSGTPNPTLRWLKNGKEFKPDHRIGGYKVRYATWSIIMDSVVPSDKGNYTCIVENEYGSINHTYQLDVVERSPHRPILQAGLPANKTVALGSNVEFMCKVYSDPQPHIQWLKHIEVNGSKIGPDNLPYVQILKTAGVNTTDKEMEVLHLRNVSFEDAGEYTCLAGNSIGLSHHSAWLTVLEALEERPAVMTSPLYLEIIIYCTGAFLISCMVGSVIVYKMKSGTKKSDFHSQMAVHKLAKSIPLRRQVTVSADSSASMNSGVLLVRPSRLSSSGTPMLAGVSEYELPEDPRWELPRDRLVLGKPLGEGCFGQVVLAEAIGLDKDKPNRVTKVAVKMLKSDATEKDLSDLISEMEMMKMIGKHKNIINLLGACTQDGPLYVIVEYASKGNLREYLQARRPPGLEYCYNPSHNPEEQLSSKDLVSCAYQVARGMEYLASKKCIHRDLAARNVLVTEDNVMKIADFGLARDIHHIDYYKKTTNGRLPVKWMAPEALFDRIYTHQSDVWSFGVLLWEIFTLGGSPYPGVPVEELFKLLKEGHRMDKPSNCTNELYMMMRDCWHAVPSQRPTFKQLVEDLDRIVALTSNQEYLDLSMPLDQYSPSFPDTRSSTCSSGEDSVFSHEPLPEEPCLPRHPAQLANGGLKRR
Sequence of Phosphorylase b kinase gamma catalytic chain, liver/testis isoform (Homo sapiens) (P15735 whole entry, canonical isoform): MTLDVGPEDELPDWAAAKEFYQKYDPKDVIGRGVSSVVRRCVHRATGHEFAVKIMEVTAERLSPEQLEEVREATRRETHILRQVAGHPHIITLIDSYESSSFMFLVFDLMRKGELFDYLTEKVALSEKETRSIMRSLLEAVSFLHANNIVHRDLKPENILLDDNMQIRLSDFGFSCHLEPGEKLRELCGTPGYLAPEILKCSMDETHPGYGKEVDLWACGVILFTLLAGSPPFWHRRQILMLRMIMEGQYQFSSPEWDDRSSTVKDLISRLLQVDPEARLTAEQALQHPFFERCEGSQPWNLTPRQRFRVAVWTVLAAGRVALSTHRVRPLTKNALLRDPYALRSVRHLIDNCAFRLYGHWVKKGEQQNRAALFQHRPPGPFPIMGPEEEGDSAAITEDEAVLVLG
Sequence of Epidermal growth factor receptor (Homo sapiens) (P00533 whole entry): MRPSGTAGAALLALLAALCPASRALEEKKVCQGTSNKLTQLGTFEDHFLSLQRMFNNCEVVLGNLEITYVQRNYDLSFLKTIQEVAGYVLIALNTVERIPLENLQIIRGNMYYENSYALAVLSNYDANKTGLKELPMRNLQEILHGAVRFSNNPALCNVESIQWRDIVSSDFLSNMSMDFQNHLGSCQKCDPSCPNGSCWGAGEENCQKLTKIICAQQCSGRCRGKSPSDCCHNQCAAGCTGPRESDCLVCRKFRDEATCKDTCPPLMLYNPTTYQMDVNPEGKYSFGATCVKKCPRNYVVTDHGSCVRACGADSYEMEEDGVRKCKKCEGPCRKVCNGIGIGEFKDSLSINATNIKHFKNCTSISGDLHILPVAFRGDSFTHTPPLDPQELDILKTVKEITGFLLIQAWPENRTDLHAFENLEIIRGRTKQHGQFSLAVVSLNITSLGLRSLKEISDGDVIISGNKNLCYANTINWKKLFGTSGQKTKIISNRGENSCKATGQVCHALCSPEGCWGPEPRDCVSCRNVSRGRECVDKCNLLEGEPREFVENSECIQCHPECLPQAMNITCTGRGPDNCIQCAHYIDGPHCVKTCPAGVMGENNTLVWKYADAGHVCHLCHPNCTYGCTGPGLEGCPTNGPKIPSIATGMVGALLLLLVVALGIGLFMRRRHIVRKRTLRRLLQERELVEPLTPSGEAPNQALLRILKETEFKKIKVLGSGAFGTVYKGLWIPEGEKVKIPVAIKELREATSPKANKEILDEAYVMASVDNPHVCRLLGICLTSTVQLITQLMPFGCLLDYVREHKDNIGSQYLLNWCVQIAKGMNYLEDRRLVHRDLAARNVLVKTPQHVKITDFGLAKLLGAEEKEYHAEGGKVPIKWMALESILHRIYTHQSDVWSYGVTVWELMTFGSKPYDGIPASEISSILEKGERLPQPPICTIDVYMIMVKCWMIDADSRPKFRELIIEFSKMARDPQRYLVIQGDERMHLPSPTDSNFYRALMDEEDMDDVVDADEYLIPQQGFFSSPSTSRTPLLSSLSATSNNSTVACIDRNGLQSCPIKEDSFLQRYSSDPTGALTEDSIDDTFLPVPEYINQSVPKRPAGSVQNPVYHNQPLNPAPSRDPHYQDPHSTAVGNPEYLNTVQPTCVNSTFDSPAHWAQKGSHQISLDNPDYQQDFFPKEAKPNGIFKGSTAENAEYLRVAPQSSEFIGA
Sequence of Testis-specific serine/threonine-protein kinase 1 (Homo sapiens) (Q9BXA7 whole entry): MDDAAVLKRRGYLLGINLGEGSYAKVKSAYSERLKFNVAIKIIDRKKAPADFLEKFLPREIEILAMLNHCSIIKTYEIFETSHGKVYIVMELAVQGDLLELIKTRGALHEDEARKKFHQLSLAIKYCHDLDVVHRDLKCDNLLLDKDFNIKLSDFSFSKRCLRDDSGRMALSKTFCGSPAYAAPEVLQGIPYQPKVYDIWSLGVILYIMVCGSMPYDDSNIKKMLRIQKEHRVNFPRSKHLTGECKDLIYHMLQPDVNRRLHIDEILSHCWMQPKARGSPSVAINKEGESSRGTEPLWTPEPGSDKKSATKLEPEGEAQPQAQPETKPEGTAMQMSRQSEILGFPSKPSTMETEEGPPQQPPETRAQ

With O=C1Nc2ncccc2/C1=C1/Nc2ncccc2C1=O the Activity [1] was 94%, the Activity [2] was 89% and the GI50 (BT-549) was 1.6 µM. For the same compound, the GI50 (TK-10) was 2.27 µM, the GI50 (ACHN) was 1.48 µM and the GI50 [3] was 1.09 µM. The GI50 (SK-MEL-5) was 0.16 µM, the GI50 (SF-268) was 1.62 µM and the GI50 (KM12) was 0.387 µM. It also gave an Activity [4] of 85%, an Activity [5] of 117% and an Activity [6] of 103%. For the same compound, the Activity [7] was 105%, the Activity [8] was 121% and the Activity (MCF7 [9]) was “Active”. For the same compound, the Activity (MCF7 [10]) was 21.21%, the inhibition [11] was “Active” and the inhibition [12] was “Active”. The Activity [13] was 101%, the Activity [14] was 74% and the Activity [15] was 104%. It also gave an Activity [16] of 133%, an Activity [17] of 96% and an Activity [18] of 101%. The Activity [19] was 127%, the Activity [20] was 125% and the Activity [21] was 122%. The Activity [22] was 99%, the Activity [23] was 100% and the Activity [24] was 119%. It also gave an Activity [25] of 104%, an Activity [26] of 106% and an Activity [27] of 92%.

— ChEMBL document CHEMBL3098105, “7,7'-Diazaindirubin--a small molecule inhibitor of casein kinase 2 in vitro and in cells” (Bioorg Med Chem, 2014)
